Measured values from ChEMBL document CHEMBL4184128, “Design, synthesis and biological evaluation of (E)-3,4-dihydroxystyryl 4-acylaminophenethyl sulfone, sulfoxide derivatives as dual inhibitors of HIV-1 CCR5 and integrase” (Bioorg Med Chem, 2017).

Key:
[1] = Cytotoxicity against human TZM-bl cells assessed as reduction in cell viability after 2 days by CCK-8 assay; assay type: cell-based
How it was run: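 TZM-bl cells seeded at 1×10^5 cells/mL and exposed to compound at 1000, 200, 40, 8 and 1.6µM, dissolved in DMSO cell freezing medium. Cells kept at 37°C, 5% CO2, in triplicate wells, with a medium-only control. After 2 days, CCK-8 was added for 3–4 h and A450 was read. Survival % = A450 treated/control ×100. CC50 is the concentration giving 50% cytotoxicity.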

[2] = target: C-C chemokine receptor type 5 (Homo sapiens) (UniProt P51681); experiment: Inhibition of CCR5 in human TZM-bl cells infected with HIV1 Bal R5 assessed as antiviral activity by measuring reduction in viral infection at 50 uM pre-incubated with cells followed by viral infection measured after 3 days by luciferase reporter gene assay; assay type: functional, cell-based
How it was run: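 TZM-bl cells were plated, and medium was replaced after 12 h with compound at 50μM in duplicate wells. HIV-1 Bal (R5) at 200TCID50 was added with DEAE at 10μg/mL final. Plates were incubated 3 days at 37°C, 5% CO2. Luciferase substrate in lysis buffer reacted 2 min at room temperature, protected from light. Inhibition % was taken as the decrease in signal relative to virus control, as the mean of two wells.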

[3] = target: Human immunodeficiency virus type 1 integrase (Human immunodeficiency virus 1, UniProt Q7ZJM1); experiment: Binding affinity to HIV1 integrase by surface plasma resonance method
How it was run: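 IN protein amine-coupled to a CM5 sensor chip (~10000RU) on a Biacore T200. Runs at 25°C in PBST running buffer, flow 30μL/min. Compounds were injected at graded concentrations (200μM, 100μM, 50μM, 25μM, 12.5μM, etc.). Sensorgrams were solvent-corrected and reference flow cell subtracted. KD came from a 1:1 kinetic binding fit.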

Sequence of Human immunodeficiency virus type 1 integrase (Q7ZJM1 whole entry): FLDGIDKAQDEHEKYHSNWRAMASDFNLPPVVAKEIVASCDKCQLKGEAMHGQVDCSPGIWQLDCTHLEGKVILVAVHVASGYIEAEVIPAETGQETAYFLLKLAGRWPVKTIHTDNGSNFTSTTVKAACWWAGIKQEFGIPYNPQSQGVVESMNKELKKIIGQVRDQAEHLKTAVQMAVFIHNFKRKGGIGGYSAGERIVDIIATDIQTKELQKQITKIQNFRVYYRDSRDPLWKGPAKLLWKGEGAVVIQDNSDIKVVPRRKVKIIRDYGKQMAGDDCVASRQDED
Sequence of C-C chemokine receptor type 5 (Homo sapiens) (P51681 whole entry, looked up): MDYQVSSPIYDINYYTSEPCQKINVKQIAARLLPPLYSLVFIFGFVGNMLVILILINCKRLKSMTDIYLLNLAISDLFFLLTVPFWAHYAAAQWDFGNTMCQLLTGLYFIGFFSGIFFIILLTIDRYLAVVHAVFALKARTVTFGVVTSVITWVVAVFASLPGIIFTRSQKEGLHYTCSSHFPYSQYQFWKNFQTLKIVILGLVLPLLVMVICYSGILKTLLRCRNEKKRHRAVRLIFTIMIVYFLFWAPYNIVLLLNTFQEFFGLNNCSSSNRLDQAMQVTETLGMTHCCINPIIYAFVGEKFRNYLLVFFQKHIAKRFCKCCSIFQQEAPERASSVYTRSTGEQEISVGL

inhibition [2] [%]	Kd [3] [µM]	SMILES	CC50 at 48 h [1] [µM]
< 20	160	O=C(Nc1ccc(CCS(=O)(=O)/C=C/c2ccc(O)c(O)c2)cc1)c1ccccc1	238
41.8		O=C(Nc1ccc(CC[S+]([O-])/C=C/c2ccc(O)c(O)c2)cc1)c1cc(F)cc(F)c1 (centres undefined)	
< 20		CC(=O)Oc1ccc(/C=C/S(=O)(=O)CCc2ccc(NC(=O)c3ccc(C)cc3)cc2)cc1OC(C)=O	177
23		CC(=O)Oc1ccc(/C=C/S(=O)(=O)CCc2ccc(NC(=O)Cc3cccs3)cc2)cc1OC(C)=O	161
< 20		CC(=O)Oc1ccc(/C=C/S(=O)(=O)CCc2ccc(NC(=O)c3cc(F)cc(F)c3)cc2)cc1OC(C)=O	225
34.1		COc1ccc(C(=O)Nc2ccc(CC[S+]([O-])/C=C/c3ccc(O)c(O)c3)cc2)cc1 (centres undefined)	
< 20		CC(=O)Oc1ccc(/C=C/S(=O)(=O)CCc2ccc(NC(=O)C3CCCCC3)cc2)cc1OC(C)=O	169
< 20		O=C(Cc1cccs1)Nc1ccc(CCS(=O)(=O)/C=C/c2ccc(O)c(O)c2)cc1	569
64.7		O=C(Nc1ccc(CC[S+]([O-])/C=C/c2ccc(O)c(O)c2)cc1)C12CC3CC(CC(C3)C1)C2 (centres undefined)	
< 20		O=C(Nc1ccc(CCS(=O)(=O)/C=C/c2ccc(O)c(O)c2)cc1)c1ccc(F)cc1	> 1000
33		O=C(Nc1ccc(CCS(=O)(=O)/C=C/c2ccc(O)c(O)c2)cc1)c1cc(F)cc(F)c1	414

More lines, now with the values behind:

SMILES	inhibition [2] [%]	Kd [3] [µM]	CC50 at 48 h [1] [µM]
O=C(Nc1ccc(CCS(=O)(=O)/C=C/c2ccc(O)c(O)c2)cc1)C1CCCCC1	45.9	115	638
COc1ccc(C(=O)Nc2ccc(CCS(=O)(=O)/C=C/c3ccc(O)c(O)c3)cc2)cc1	< 20		> 1000
O=C(Nc1ccc(CC[S+]([O-])/C=C/c2ccc(O)c(O)c2)cc1)C1CCCCC1 (centres undefined)	52.7		
CC(=O)Oc1ccc(/C=C/S(=O)(=O)CCc2ccc(NC(=O)c3ccccc3)cc2)cc1OC(C)=O	< 20	207	108
Cc1nnc(C(C)C)n1[C@@H]1C[C@H]2CC[C@@H](C1)N2CC[C@H](NC(=O)C1CCC(F)(F)CC1)c1ccccc1 [MARAVIROC]			> 1000
CC(=O)Oc1ccc(/C=C/S(=O)(=O)CCc2ccc(NC(=O)c3ccc([N+](=O)[O-])cc3)cc2)cc1OC(C)=O	52.2		160
CC(=O)Oc1ccc(/C=C/S(=O)(=O)CCc2ccc(NC(=O)c3ccc(F)cc3)cc2)cc1OC(C)=O	26.2		162
O=C(Nc1ccc(CCS(=O)(=O)/C=C/c2ccc(O)c(O)c2)cc1)c1ccc([N+](=O)[O-])cc1	23.4		483
O=C(Nc1ccc(CC[S+]([O-])/C=C/c2ccc(O)c(O)c2)cc1)c1ccccc1 (centres undefined)	68.4	142	157
Cc1ccc(C(=O)Nc2ccc(CCS(=O)(=O)/C=C/c3ccc(O)c(O)c3)cc2)cc1	< 20		168
O=C(Nc1ccc(CC[S+]([O-])/C=C/c2ccc(O)c(O)c2)cc1)c1ccc(F)cc1 (centres undefined)	64.6		127
COc1ccc(C(=O)Nc2ccc(CCS(=O)(=O)/C=C/c3ccc(OC(C)=O)c(OC(C)=O)c3)cc2)cc1	< 20		858
CC(=O)Oc1ccc(/C=C/S(=O)(=O)CCc2ccc(NC(=O)C34CC5CC(CC(C5)C3)C4)cc2)cc1OC(C)=O	23.7		182
O=C(Nc1ccc(CCS(=O)(=O)/C=C/c2ccc(O)c(O)c2)cc1)C12CC3CC(CC(C3)C1)C2	21.6		786
